Bioassay records from PubChem BioAssay.
XBP1 UPR activ – activators of adaptive XBP1 UPR arm, primary screen, cell-based, CHO-XBP1 luciferase reporter, luminescence, uHTS. activation, % at 20 µM. hit rate 0.33% among 330,000. IRE1-XBP1 UPR activation; percent of tunicamycin response, DMSO as zero;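 active means versus positive control, 20 µM dose yields 30% or more activation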;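 further: 100% = tunicamycin at 10 µg/mL and 0% = DMSO only wells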
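Signal: luciferase luminescence; Assay system: CHO-XBP1 luciferase reporter cells; Amount: one thousand reporter cells per well; Dosing: 20 µM single concentration, DMSO 1%; Benchmarks: high control tunicamycin 10 µg/mL final, low control DMSO vehicle only; Schedule: 6 h compound exposure at 37 °C, 5% CO2; Evaluation: percent activation relative to tunicamycin reference.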
UPR CHOP act – activators of apoptotic CHOP UPR arm, primary screen, cell-based, CHO-CHOP luciferase reporter, luminescence, uHTS | activation, % at 10 µM | AID 449763, 2010 | hit rate 0.34% among 330,000 | UPR activation; percent of tunicamycin response over DMSO baseline;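 active means at 10 µM dose, activation of 40% or more, normalized to positive control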;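 further: 100% = tunicamycin at 10 µg/mL and 0% = DMSO alone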
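System: CHO CHOP reporter cells. Amount: 500 cells per well. Buffer or medium: F12 medium, 10% FBS. Compound dosing: one dose, 10 µM in 0.5% DMSO. Incubation: 6 h compound exposure at 37 °C after overnight seeding. Technique: Steady-Glo luciferase luminescence. Benchmarks: tunicamycin and DMSO controls.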
CHOP inh – inhibitors of CHOP promoter induction, primary screen, cell-based, unfolded protein response, luciferase reporter; CHO-K1 CHOP-promoter luciferase, tunicamycin-induced, 15-18 h; inhibition, % at 10 µM; hit rate 3.8% among 220,000; AID 2732, 2010;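 active means compounds that reduced the stress-induced luciferase reporter signal by more than about 70% of percent inhibition, limit read from the data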;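 further: 0% = tunicamycin plus vehicle and 100% = wells without tunicamycin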
aDG glyco up – activators of alpha-DG glycosylation, primary screen, uHTS, Pro5-aDG cells, AlphaScreen; AID 624168, 2012; activation, % at 10 µM; hit rate 0.22% among 360,000; alpha-DG glycosylation AlphaScreen (IIH6); 0% Pro5, 100% B10-LARGE cell signal;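 active means activation of at least 8% versus controls, or a plate z-score of at least 8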;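 further: Pro5 are CHO cells carrying HIG-tagged alpha-DG that lacks glycosylation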
NR3A LBD binder – binders of NR3A ligand-binding domain, primary screen, biophysical, differential scanning fluorimetry, uHTS; Tm shift relative to glycine control, % at 25 µM; NR3A LBD differential scanning fluorimetry, Tm shift; 0% = protein alone, 100% = glycine-bound protein; Glutamate receptor ionotropic, NMDA 3A (GRIN3A) ligand-binding domain; hit rate 2.5% among 340,000;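 active means melting temperature shift of at least 10% of the positive control shift, at one fixed dose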
MPTP inh – mitochondrial permeability transition pore inhibitors, primary screen, biochemical, isolated mouse mitochondria, absorbance; Ca2+ swelling absorbance, 30 min; inhibition, % at 10 µM; hit rate 1.4% among 360,000;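 active means inhibition of 50% or more, scaled per plate between neutral and stimulator controls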;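 further: 0% = DMSO wells given calcium and 100% = 1 mM EGTA wells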
* marks the source's active call; other numbers are inactive results; . = not tested or not shown. An excerpt weighted towards active compounds, which were near 5.6% of everything screened.

SMILES	XBP1 UPR activ	UPR CHOP act	CHOP inh	aDG glyco up	NR3A LBD binder	MPTP inh
O=C(C1=NN[C@@H]2C(=O)N(c3cccc(C(F)(F)F)c3)C(=O)[C@H]12)C(c1ccccc1)c1ccccc1	-3.8	-2.3	62.0	-0.3	15.5*	8.4
Cc1ccc(-c2oc3ncnc(N)c3c2-c2ccc(C)cc2)cc1	-0.3	0.2	82.3*	0.1	-1.0	16.0
COC(=O)c1ccccc1-n1cccc1C(=O)NP(=O)(N1CCOCC1)N1CCOCC1	-0.3	-1.8	31.5	0.0	-2.5	-0.4
COc1ccc(C(=O)Nc2ccc(Cl)cn2)cc1Cl	-1.1	3.1	-20.7	0.0	29.6*	1.5
O=C(Cn1sc2ccccc2c1=O)NC12CC3CC(CC(C3)C1)C2	2.0	31.0	90.5*	-0.5	2.5	20.9
CCNc1sc(C(=O)c2cccs2)c(N)c1C#N	4.2	-1.0	35.1	-0.2	-7.2	-0.6
Cc1cnn(C(=S)NCCc2ccccc2)c1	-0.4	3.9	53.4	-0.1	-9.1	0.6
CCOc1nc2cnccc2n(CC(=O)Nc2cccc(C)c2C)c1=O	-2.2	-1.1	.	0.4	0.2	-0.9
COc1ccccc1/C=N/NC(=O)c1nnn(-c2nonc2N)c1CN(C)c1ccccc1	-3.1	-0.6	.	0.0	3.9	0.9
COc1cc(OC)cc(C(=O)OCc2cc3ccccc3[nH]c2=O)c1	5.2	0.1	84.5*	0.1	0.0	-0.9
CCOc1ccc(NC(=S)NN2C(C)CCCC2C)cc1 (centres undefined)	-0.5	2.8	-1.3	-0.1	11.5*	0.6
CCOC(=O)N1CCN(S(=O)(=O)N2CCCC(C(=O)NCCc3ccc(OCC)c(OCC)c3)C2)CC1 (centres undefined)	-6.8	0.9	.	0.0	0.8	4.1
Oc1ccc(CN2CCCCC2)c2cccnc12	17.0	7.4	9.3	-0.2	-0.6	-2.4
O=C(CSc1ncn(-c2ccccc2)n1)Nc1ccc2c(c1)OCO2	1.3	-0.6	19.2	0.0	12.8*	1.8
Brc1cccc(-c2nnc(-c3ccccc3)o2)c1	-0.3	2.5	75.3*	0.2	1.8	2.8
O=C1C=C(c2ccc(Cl)c(C(F)(F)F)c2)C[C@@H](c2ccc3c(c2)OCO3)C1	-2.6	-1.0	.	-0.4	4.5	3.6
CCn1cc2nc(SCC(=O)Nc3ccc(OC)c(OC)c3)n(Cc3ccc(OC)cc3)c(=O)c2n1	-2.0	-0.6	.	-0.1	13.9*	0.1
Cc1nc2cc(NC(=O)c3ccc(Br)s3)ccc2s1	-5.2	3.5	.	1.3	24.8*	0.3
O=c1cc(-c2ccccc2Cl)oc2cc(O)cc(O)c12	5.1	0.8	27.7	0.0	-3.3	12.8
FC(F)Sc1ccc(N=C2NN=C(c3ccc4c(c3)OCCO4)CS2)cc1	0.1	0.7	8.5	0.0	14.8*	9.3
Cc1nc(NC(=O)c2csc3ccccc23)sc1C	3.2	1.3	36.6	-0.2	28.1*	1.3
O=S(=O)(NCC(c1cccnc1)N1CCN(c2ccc(F)cc2)CC1)c1ccc(F)cc1 (centres undefined)	0.2	1.1	93.8*	-0.3	0.2	-2.0
CSc1ccc(/C=C(\C#N)C(=O)Nc2cccc(C)c2)cc1	-0.1	7.2	-23.2	-0.2	-1.9	3.9
O=C(NCC(c1ccco1)N1CCCC1)c1cn(-c2ccccc2)nc1-c1ccc(F)cc1 (centres undefined)	-2.7	0.7	.	0.0	-1.9	17.0
CCC(C)Sc1ccc([C@@H]2[C@@H]3C(=O)N(C)C(=O)[C@@H]3[C@]3(C(=O)OC)CCCCN23)cc1 (some centres undefined)	-1.3	0.8	.	0.2	-2.1	3.7
CCc1ccc(NC(=O)COC(=O)/C(=C/c2ccccc2OC)c2ccccc2)cc1	0.7	0.1	10.5	0.1	23.0*	3.8
O=c1cc(-c2ccc3c(c2)OCCO3)oc2ccc(Cl)cc12	-0.5	2.5	58.9	0.0	12.0*	2.8
